High-throughput results deposited in PubChem by The Scripps Research Institute Molecular Screening Center.
Compounds with a hit are over-represented: about 1.8% of the library has one in this group of screens.
NPY Y2 blocker: NPY-Y2 receptor antagonists, primary screen, cell-based; Neuropeptide Y receptor type 2 (Homo sapiens), P49146; 140,000 compounds, 0.99% hits; NPY-Y2 expressing cells, antagonist mode; inhibition, % at 2.7 µM; in the data active = inhibition above about 17%
Target sequence (P49146 whole entry, looked up): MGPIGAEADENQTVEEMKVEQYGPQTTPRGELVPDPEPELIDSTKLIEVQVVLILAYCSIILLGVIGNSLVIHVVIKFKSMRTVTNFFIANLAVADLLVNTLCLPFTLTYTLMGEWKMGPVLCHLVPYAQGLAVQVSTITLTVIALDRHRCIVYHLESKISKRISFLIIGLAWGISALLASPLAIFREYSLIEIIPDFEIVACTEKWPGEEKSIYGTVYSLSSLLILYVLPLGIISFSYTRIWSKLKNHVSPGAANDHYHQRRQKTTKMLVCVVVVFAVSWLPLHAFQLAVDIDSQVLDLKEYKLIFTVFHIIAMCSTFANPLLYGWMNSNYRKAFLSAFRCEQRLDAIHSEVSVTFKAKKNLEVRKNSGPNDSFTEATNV
NPY2 pot ag: NPY-Y2 potentiators or agonists, primary screen, cell-based. activation, % at 3.6 µM. 220,000 compounds, 0.45% hits. cells expressing NPY-Y2, potentiator/agonist read-out. AID 1359, 2008. Neuropeptide Y receptor type 2 (Homo sapiens), P49146; in the data active = activation above about 27%;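 also: cells stimulated with NPY near EC25 plus isoproterenol at EC100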
NPY Y1 blocker: NPY-Y1 receptor antagonists, primary screen, cell-based; Neuropeptide Y receptor type 1 (Homo sapiens), P25929; HEK293-CNG Y1 cells, membrane potential fluorescence; NPY at EC95, then isoproterenol; inhibition, % at 3.6 µM; 200,000 compounds, 1% hits; AID 1040, 2008;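 active = inhibition above the campaign mean inhibition of all tested compounds plus 3 SD, cut at about 20% in these data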
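Test system – HEK293 Y1/CNG channel cell line · Also added – NPY agonist 25 nM, then isoproterenol 1 µM plus Ro 20-1724 25 µM · Compound dosing – one concentration, 3.6 µM, in 0.4% DMSO · Schedule – compound incubation 1 h at room temperature, readout 45 min post-stimulation · Technique – fluorescence, membrane potential probe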
NPY-Y1 PAM-ag: NPY-Y1 receptor potentiators or agonists, primary screen, cell-based | Neuropeptide Y receptor type 1 (Homo sapiens), P25929 | NPY-Y1 expressing cells, potentiator/agonist activation | activation, % at 3.6 µM | 220,000 compounds, 0.37% hits | AID 1304, 2008; in the data active = activation above about 33%, passing the limit was not always enough;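 also: cells stimulated with NPY at EC10 then isoproterenol at EC100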
NPY-Y2 pot conf: NPY-Y2 potentiators or agonists, confirmation, cell-based. cell-based NPY-Y2 potentiator/agonist assay. activation, % at 3.6 µM. 450 compounds, 20% hits. shares compounds with NPY2 pot ag. AID 1539, 2009; in the data active = activation above about 33%
NPY-Y1 counter: NPY-Y1 potentiators or agonists, counter-screen for NPY-Y2 potentiator project, cell-based, fluorescence. shares compounds with NPY2 pot ag. Y1 HEK293-CNG cells, membrane potential fluorescence. activation, % at 3.6 µM. 450 compounds, 20% hits. AID 1651, 2009; in the data active = activation above about 45%;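 also: cells stimulated with submaximal NPY then isoproterenol with phosphodiesterase inhibitor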
NPY-Y1 ag 2: NPY-Y1 direct agonists, selectivity assay for NPY-Y2 potentiator project, cell-based, fluorescence; 450 compounds, 37% hits; shares compounds with NPY2 pot ag; activation, % at 3.6 µM; HEK293 Y1-CNGC, membrane potential fluorescence, agonism;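 active = activation above the mean of DMSO-only control wells plus 3 SD, cut at about 18% in these data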;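 also: cells stimulated with 1 µM isoproterenol plus the PDE inhibitor Ro 20-1724; Y1 agonists lower the membrane potential dye signal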
CNGC inh: CNGC cAMP sensor activity inhibitors, counter-screen for NPY-Y2 potentiator project, cell-based, HEK293-CNG parental, membrane potential fluorescence. isoproterenol cAMP. inhibition, % at 3.6 µM. 450 compounds, 32% hits. AID 1703, 2009. shares compounds with NPY2 pot ag;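 active = inhibition above the control-well mean plus 3 SD of those wells, cut at about 22% in these data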
Y2 agonist ctr: NPY-Y2 direct agonists, counter-screen for NPY-Y2 potentiator project, cell-based, fluorescence; HEK293 Y2/CNGC cells, membrane potential fluorescence, agonist mode; 450 compounds, 56% hits; shares compounds with NPY2 pot ag; activation, % at 3.6 µM; AID 1710, 2009;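 active = activation above the mean of solvent-only control wells plus 3 SD, cut at about 10% in these data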;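 also: cells stimulated by isoproterenol with no NPY added so direct agonism is tested; agonism lowers probe fluorescence through less cAMP and CNG channel opening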
Hits are given with their value; – = inactive; · = no result shown.

SMILES	NPY Y2 blocker	NPY2 pot ag	NPY Y1 blocker	NPY-Y1 PAM-ag	NPY-Y2 pot conf	NPY-Y1 counter	NPY-Y1 ag 2	CNGC inh	Y2 agonist ctr
Nc1c(-c2cccc(Cl)c2)cnn1-c1cccc(C(F)(F)F)c1	–	42	–	–	61	68	61	47	74
Cc1cc(C(=O)NNC(=O)Nc2ccc(Cl)cc2)no1	·	97	·	–	–	–	–	–	–
CC1(C)Cc2noc(N)c2C(C)(C)N1OC(=O)c1cccs1	–	–	–	–	·	·	·	·	·
O=C(N/N=C/c1cccc2cccnc12)c1ccccc1O	·	38	·	–	–	–	–	–	12
CC(C)(C)n1nnnc1C(c1cccc(C#N)c1)N1CCCc2ccccc21 (stereo not given)	–	27	–	–	–	–	–	–	–
CCOC(=O)c1c(C2CC2)csc1NC(=O)COC(=O)c1cnc(Cl)c(Cl)c1	–	60	–	–	–	–	–	–	–
O=C(Nc1cccc([N+](=O)[O-])c1)c1cc2ccccc2cc1O	·	57	·	–	–	–	–	–	11
Cc1n[nH]c(C)c1N=Nc1ccc(Br)cc1	·	31	–	–	–	–	–	–	–
Cn1c(=S)c2[nH]c(SCCN3CCCC3)nc2n(C)c1=O	·	–	·	–	·	·	·	·	·
CN1C/C(=N\S(=O)(=O)c2ccccc2)N(C)C1=O	–	101	–	–	–	–	–	–	–
CCN1CCN(C(CNS(=O)(=O)c2cccs2)c2cccnc2)CC1 (stereo not given)	·	–	·	–	·	·	·	·	·
C=CCN=c1scc(-c2ccccc2)n1/N=C/c1ccccn1	–	–	–	–	·	·	·	·	·
O=S(=O)(c1cnc(Cl)c(Cl)c1)N1CCc2ccccc21	·	42	·	–	–	–	–	32	23
CCCC(=O)c1c[nH]c(C(=O)N2CCOCC2)c1	·	–	–	–	·	·	·	·	·
O=C(c1ccc2c(c1)OCCO2)N1CCN(Cc2ccccc2)CC1	–	–	–	–	·	·	·	·	·
Cc1nn(C)cc1CN(C)C(=O)c1cc(-c2ccccc2)nc2ccc(Br)cc12	·	–	–	–	·	·	·	·	·
Cc1nn(Cc2ccc(F)cc2)c(C)c1NC(=O)c1cnn2c1NC(c1ccccc1)CC2C(F)(F)F (stereo not given)	–	34	–	–	–	–	19	22	27
CN(C)CCCN(C(=O)/C=C/c1cccs1)c1nc2c(F)cccc2s1	·	36	–	–	66	73	55	63	65
Cc1cccc(C)c1OCC(O)CN (stereo not given)	–	–	–	–	·	·	·	·	·
COCCN1C(=O)C(CC(=O)Nc2ccc(C(C)=O)cc2)SC1=Nc1ccccc1 (stereo not given)	–	43	–	–	37	49	42	34	34
CC1(C)CC(=O)C2=C(C1)C(c1cn(-c3ccccc3)nc1-c1ccccc1)C(C#N)=C(N)O2 (stereo not given)	–	–	–	–	·	·	·	·	·
O=C(Nc1cccc2c1CCCC2)c1ccc(Cl)c([N+](=O)[O-])c1	–	–	–	–	·	·	·	·	·
Cc1cccc(CSC(Nc2ccc(F)cc2)=C(C#N)C#N)c1	–	40	–	–	–	–	–	–	–
Cc1cccc2sc(N(CCN(C)C)C(=O)/C=C/c3cccs3)nc12	–	53	–	–	91	112	97	86	100
CC(C)Cc1cc(CN2CCC(CO)(Cc3cccc(C(F)(F)F)c3)CC2)[nH]n1	·	–	–	–	·	·	·	·	·
SMILES	NPY Y2 blocker	NPY2 pot ag	NPY Y1 blocker	NPY-Y1 PAM-ag	NPY-Y2 pot conf	NPY-Y1 counter	NPY-Y1 ag 2	CNGC inh	Y2 agonist ctr
CC1=C(C(=O)OCc2ccc3c(c2)OCO3)C(c2ccc(Cl)cc2)NC(=O)N1 (stereo not given)	–	–	–	–	·	·	·	·	·
Cc1cc(N/C(=N/S(=O)(=O)c2ccc(F)cc2)c2ccccc2)n(-c2ccccc2)n1	·	28	–	–	–	–	–	–	–
CCc1ccc(OCc2cnc(Cl)s2)cc1	·	–	–	–	·	·	·	·	·
CC1=CC(=C2C=CC(=O)C=C2)C=C(C)N1C	·	–	·	–	·	·	·	·	·
Cc1cccc(-n2c(N)cc(=O)nc2SCC(=O)Nc2cc(C)on2)c1	–	79	–	–	–	–	–	–	–
O=C(O)C1CCCN1c1nc(C(F)(F)F)nc2ccccc12 (stereo not given)	·	75	–	–	–	–	–	–	–
CCc1ccc(C(=O)C(C)OC(=O)C2COc3ccccc3O2)cc1 (stereo not given)	–	–	–	–	·	·	·	·	·
CC(C)CN1CCN(Cc2cccn2-c2ccccn2)CC1CCO (stereo not given)	·	–	–	–	·	·	·	·	·
Cc1ccc(CNC(=O)C(Cc2ccccc2)NS(=O)(=O)c2ccc(Br)s2)cc1 (stereo not given)	–	–	–	–	·	·	·	·	·
O=C(O)c1cc(Cl)c2c(c1)OCO2	·	–	·	–	·	·	·	·	·
Cc1ccc(Cn2nnc3c(=O)n(CC(=O)c4ccccc4)cnc32)cc1	–	–	–	–	·	·	·	·	·
O=C(Nc1nc2ccccc2n1CCOc1ccccc1)c1ccco1	–	–	–	–	·	·	·	·	·
CC(=O)N(Cc1ccc(F)cc1)C1=C(NCc2ccccc2)C(=O)c2ccccc2C1=O	–	38	–	–	–	–	–	–	10
O=Cc1cc(N=Nc2ccccc2Cl)ccc1O	·	34	–	–	42	51	25	25	39
Oc1ccccc1N=Nc1ccccc1O	·	29	–	–	36	46	30	27	43
N#C/C(=N/Nc1ccc([N+](=O)[O-])cc1)C(=N)N1CCCCC1	·	35	–	–	–	45	43	28	30
N#Cc1nc(COc2ccc(Cl)cc2Cl)oc1N1CCOCC1	–	–	–	–	·	·	·	·	·
O=S(=O)(c1ccccc1)N1CCC(O)(CSc2ccc(Cl)cc2)CC1	–	34	–	–	–	–	–	–	–
